According to ChEMBL document CHEMBL6134766, “Design, synthesis, and evaluation of benzhydrylpiperazine-based novel dual COX-2/5-LOX inhibitors with anti-inflammatory and anti-cancer activity” (RSC Med Chem, 2025):
Active and inactive are the calls of the source. The rule behind the calls is not given here.

How the values were obtained:
[1] = test system: Rattus norvegicus; assay: Anti-inflammatory activity in arachidonic acid-induced paw edema Wistar rat model assessed as protection against swelling thickness of paw at 10 mg/kg, po measured after 1 hr by digital vernier caliper (reference value: 0 %); type: functional
[2] = Toxicity in fasting Wistar rat assessed as ulcer index at 10 mg/kg, po via gavage treated for 3 days consecutively by H and E staining based analysis (reference value: 0); type: organism-based; details: in vivo, 72 h, time 3 day
Summary of the method: (§1)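 Fasted rats, n = 6/group, gavaged once daily for 3 days in 0.3% Na CMC (vehicle control 0.3% CMC); killed under anaesthesia 6 h after day-3 dose; stomachs saline-washed, mucosa examined with hand lens; ulcer score, index and % ulceration by reported scoring; some stomachs formalin-fixed, H&E stained.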

[3] = test system: Rattus norvegicus; assay: Anti-inflammatory activity in carrageenan-induced paw edema Wistar rat model assessed as swelling thickness of paw at 10 mg/kg, po measured after 2 hrs by digital vernier caliper (reference value: 8.65 +/- 0.53 millimeter); type: functional
[4] = test system: Rattus norvegicus; assay: Cardio-protective activity in ISO-treated Wistar rat assessed as decrease in serum LDH level at 20 mg/kg, po; type: functional, organism-based
Summary of the method: (§2)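 Rats (n = 6/group) given ISO 100 mg kg−1 s.c., then oral test compound in 0.3% CMC; vehicle controls. Retro-orbital blood, serum separated at 4000 rpm, 4 °C, 10 min; LDH and CK-MB by commercial kits; mean ± SD.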

[5] = test system: Rattus norvegicus; assay: Anti-inflammatory activity in carrageenan-induced paw edema Wistar rat model assessed as swelling thickness of paw at 20 mg/kg, po measured immediately by digital vernier caliper (reference value: 3.48 +/- 0.21 millimeter); type: functional
[6] = Toxicity in fasting Wistar rat assessed as ulcer score at 5 mg/kg, po via gavage treated for 3 days consecutively by H and E staining based analysis (reference value: 0); type: organism-based; details: in vivo, 72 h, time 3 day; summary of the method: as §1
[7] = test system: Rattus norvegicus; assay: Anti-inflammatory activity in carrageenan-induced paw edema Wistar rat model assessed as decrease in IL-6 level in paw tissue at 5 to 20 mg/kg, po measured for 6 hrs by ELISA; type: functional, organism-based; details: dose 5-20 mg/kg
Summary of the method: (§3)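 Paw tissue taken from carrageenan-edema rats dosed orally at 5, 10 or 20 mg kg−1. Tissue rinsed in PBS pH 7.4, minced, homogenized, filtered and centrifuged at 2000 rpm for 20 min at 4 °C. Supernatant assayed by ELISA for PGE2, IL-6, TNF-α and IL-10. Data as mean ± SD.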

[8] = test system: Rattus norvegicus; assay: Anti-inflammatory activity in Wistar rat assessed as reduction in ADP/collagen-induced platelet aggregation at 20 mg/kg, po; type: functional, organism-based
Summary of the method: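 Platelet-rich plasma from treated rats (n = 6/group) adjusted to 4 × 10^8 platelets per ml in Tyrode's buffer. Absorbance read at 570 nm, then aggregation induced with ADP plus 5 μg ml−1 collagen. Plates incubated 5 min at 37 °C with shaking and absorbance re-read at 570 nm. Percent aggregation derived from the absorbance change.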

[9] = test system: Rattus norvegicus; assay: Anti-inflammatory activity in carrageenan-induced paw edema Wistar rat model assessed as swelling thickness of paw at 5 mg/kg, po measured after 6 hrs by digital vernier caliper (reference value: 8.33 +/- 0.42 millimeter); type: functional
[10] = test system: Rattus norvegicus; assay: Anti-inflammatory activity in arachidonic acid-induced paw edema Wistar rat model assessed as protection against swelling thickness of paw at 20 mg/kg, po measured after 1 hr by digital vernier caliper (reference value: 0 %); type: functional
[11] = test system: Rattus norvegicus; assay: Cardio-protective activity in ISO-treated Wistar rat assessed as decrease in serum cTn-I level at 20 mg/kg, po by ELISA; type: functional, organism-based
Summary of the method: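 ISO 100 mg kg−1 s.c. rat model, oral treatment after ISO, n = 6 per group; serum from retro-orbital blood (4000 rpm, 4 °C, 10 min); cTn-I by commercial kit; mean ± SD.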

[12] = test system: Rattus norvegicus; assay: Anti-inflammatory activity in carrageenan-induced paw edema Wistar rat model assessed as swelling thickness of paw at 20 mg/kg, po measured after 1 hr by digital vernier caliper (reference value: 8.47 +/- 0.25 millimeter); type: functional
[13] = test system: Rattus norvegicus; assay: Anti-inflammatory activity in carrageenan-induced paw edema Wistar rat model assessed as swelling thickness of paw at 20 mg/kg, po measured after 6 hrs by digital vernier caliper (reference value: 8.33 +/- 0.42 millimeter); type: functional
[14] = Toxicity in fasting Wistar rat assessed as ulceration at 10 mg/kg, po via gavage treated for 3 days consecutively by H and E staining based analysis (reference value: 0 %); type: organism-based; details: in vivo, 72 h, time 3 day; summary of the method: as §1
[15] = test system: Rattus norvegicus; assay: Anti-inflammatory activity in carrageenan-induced paw edema Wistar rat model assessed as swelling thickness of paw at 20 mg/kg, po measured after 2 hrs by digital vernier caliper (reference value: 8.65 +/- 0.53 millimeter); type: functional
[16] = Toxicity in Wistar rat assessed as change in serum ALT level at 20 mg/kg, po; type: organism-based; details: in vivo
Summary of the method: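 Rats dosed orally in 0.3% Na CMC; retro-orbital blood clotted at room temperature, serum separated at 2000 rpm, 20 min, 4 °C; ALT, AST, creatinine and urea by commercial kits; n = 6 per group, mean ± SD; Tukey test after repeated-measures one-way ANOVA.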

[17] = test system: Rattus norvegicus; assay: Cardio-protective activity in ISO-treated Wistar rat assessed as decrease in serum CK-MB level at 20 mg/kg, po; type: functional, organism-based; summary of the method: as §2
[18] = test system: Rattus norvegicus; assay: Anti-inflammatory activity in carrageenan-induced paw edema Wistar rat model assessed as increase in IL-10 level in paw tissue at 5 to 20 mg/kg, po measured for 6 hrs by ELISA; type: functional, organism-based; details: dose 5-20 mg/kg; summary of the method: as §3
[19] = Toxicity in fasting Wistar rat assessed as ulceration at 5 mg/kg, po via gavage treated for 3 days consecutively by H and E staining based analysis (reference value: 0 %); type: organism-based; details: in vivo, 72 h, time 3 day; summary of the method: as §1
[20] = Toxicity in fasting Wistar rat assessed as ulcer index at 20 mg/kg, po via gavage treated for 3 days consecutively by H and E staining based analysis (reference value: 0); type: organism-based; details: in vivo, 72 h, time 3 day; summary of the method: as §1
[21] = test system: Rattus norvegicus; assay: Anti-inflammatory activity in carrageenan-induced paw edema Wistar rat model assessed as swelling thickness of paw at 10 mg/kg, po measured after 5 hrs by digital vernier caliper (reference value: 8.47 +/- 0.32 millimeter); type: functional
[22] = test system: Rattus norvegicus; assay: Anti-inflammatory activity in carrageenan-induced paw edema Wistar rat model assessed as swelling thickness of paw at 5 mg/kg, po measured immediately by digital vernier caliper (reference value: 3.48 +/- 0.21 millimeter); type: functional
[23] = Toxicity in fasting Wistar rat assessed as ulceration at 20 mg/kg, po via gavage treated for 3 days consecutively by H and E staining based analysis (reference value: 0 %); type: organism-based; details: in vivo, 72 h, time 3 day; summary of the method: as §1
[24] = test system: Rattus norvegicus; assay: Anti-inflammatory activity in carrageenan-induced paw edema Wistar rat model assessed as swelling thickness of paw at 20 mg/kg, po measured after 4 hrs by digital vernier caliper (reference value: 8.36 +/- 0.78 millimeter); type: functional
[25] = test system: Rattus norvegicus; assay: Anti-inflammatory activity in carrageenan-induced paw edema Wistar rat model assessed as swelling thickness of paw at 10 mg/kg, po measured after 4 hrs by digital vernier caliper (reference value: 8.36 +/- 0.78 millimeter); type: functional
[26] = test system: Rattus norvegicus; assay: Anti-inflammatory activity in carrageenan-induced paw edema Wistar rat model assessed as swelling thickness of paw at 5 mg/kg, po measured after 3 hrs by digital vernier caliper (reference value: 8.56 +/- 0.45 millimeter); type: functional
[27] = Toxicity in fasting Wistar rat assessed as ulcer index at 5 mg/kg, po via gavage treated for 3 days consecutively by H and E staining based analysis (reference value: 0); type: organism-based; details: in vivo, 72 h, time 3 day; summary of the method: as §1

Structure (SMILES)	Activity [1] [%]	UI [2]	Activity [3] [mm]	Activity [4]	Activity [5] [mm]	Activity [6]	Activity [7]	Activity [8]	Activity [9] [mm]	Activity [10] [%]	Activity [11]	Activity [12] [mm]	Activity [13] [mm]	Activity [14] [%]	Activity [15] [mm]	Activity [16]	Activity [17]	Activity [18]	Activity [19] [%]	UI [20]	also measured
Clc1ccc(-c2nnc(CN3CCN(C(c4ccccc4)c4ccc(Cl)cc4)CC3)o2)cc1 (centres undefined)	69.22	2.083	3.96	Active	3.43	0	Active	Active	4.14	70.21	Active	5.12	3.41	1.38	4.11	Non-toxic	Active	Active	0	1.875	Activity [21]: 3.29 mm; Activity [22]: 3.51 mm; Activity [23]: 1.25%; Activity [24]: 3.22 mm; Activity [25]: 3.32 mm; Activity [26]: 4.67 mm; UI [27]: 0
O=[N+]([O-])c1ccc(-c2nnc(CN3CCN(C(c4ccccc4)c4ccc(Cl)cc4)CC3)o2)cc1 (centres undefined)	62.33	3.125	4.55	Active	3.65	0.01	Active	Active	4.14	64.36	Active	5.16	3.91	4.85	4.78	Non-toxic	Active	Active	0.667	9.37	Activity [21]: 3.76 mm; Activity [22]: 3.59 mm; Activity [23]: 4.86%; Activity [24]: 4.32 mm; Activity [25]: 3.88 mm; Activity [26]: 4.87 mm; UI [27]: 1.041
